Like-named read-outs stand apart in the source and are kept apart here.
How the values were obtained:
Assay in all cases: MTT assay, cytotoxicity/growth inhibition
A549 (lung carcinoma) = type: cell-based, human; settings: Homo sapiens; for inhibition at 20 µM: A549, 48 h; for IC50: A549
How it was run: (§1)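 Cells were grown in RPMI (A549, HCT-116, PC-3) or DMEM (MCF-7) with 10% FBS at 37 °C and 5% CO2. Seeding per well was […] and PC-3 8 × 10^4 cells. […] MTT 250 μg/mL, 4 h; DMSO; A570; triplicate; mean ± SE.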

[1] = test system: PC-3 (prostate carcinoma); type: cell-based; settings: Homo sapiens; for inhibition at 20 µM: 48 h, read-out: Cytotoxic Activity (% Growth Inhibition)
How it was run: as §1

MCF-7 (breast carcinoma) = type: cell-based; settings: Homo sapiens; for inhibition at 20 µM: MCF7, 48 h, read-out: Cytotoxic Activity (% Growth Inhibition); for IC50: MCF7
How it was run: as §1

[2] = test system: HCT-116 (colon carcinoma); type: cell-based; settings: Homo sapiens; for inhibition at 20 µM: HCT-116, 48 h, read-out: Cytotoxic Activity (% Growth Inhibition); for IC50: HCT-116
How it was run: as §1

[3] = read-out: Cytotoxic Activity (% Growth Inhibition), A549, 20 μM concentration, MTT, 48 h

C[C@]1(CO)C2CC=C(COC(=O)c3ccoc3)[C@@H](/C=C/C3=CCOC3=O)[C@]2(C)CC[C@H]1O (stereo partly drawn) [Compound 9g, ((1S,5R,6R,8aR)-6-Hydroxy-5-(hydroxymethyl)-5,8a-dimethyl-1-((E)-2-(2-oxo-2,5-dihydrofuran-3-yl)vinyl)-1,4,4a,5,6,7,8,8a-octahydronaphthalen-2-yl)methyl Furan-3-carboxylate]
inhibition at 20 µM (A549 (lung carcinoma); [3]): 63.58 ± 0.08% | inhibition at 20 µM [1]: 11 ± 0.22% | inhibition at 20 µM (MCF-7 (breast carcinoma)): 0% | inhibition at 20 µM [2]: 11.28 ± 0.1%

C[C@]1(CO)C2CC=C(COC(=O)c3cccc(C(F)(F)F)c3)[C@@H](/C=C/C3=CCOC3=O)[C@]2(C)CC[C@H]1O (stereo partly drawn) [Compound 9h, ((1S,5R,6R,8aR)-6-Hydroxy-5-(hydroxymethyl)-5,8a-dimethyl-1-((E)-2-(2-oxo-2,5-dihydrofuran-3-yl)vinyl)-1,4,4a,5,6,7,8,8a-octahydronaphthalen-2-yl)methyl 3-(Trifluoromethyl)benzoate]
inhibition at 20 µM (A549 (lung carcinoma); [3]): 28.81 ± 0.03% | inhibition at 20 µM [1]: 29 ± 1.4% | inhibition at 20 µM (MCF-7 (breast carcinoma)): 30.4 ± 0.36% | inhibition at 20 µM [2]: 3.31 ± 0.13%

Cc1cccc(C(=O)OCC2=CCC3[C@](C)(CO)[C@H](O)CC[C@@]3(C)[C@@H]2/C=C/C2=CCOC2=O)c1 (stereo partly drawn) [Compound 9i, ((1S,5R,6R,8aR)-6-Hydroxy-5-(hydroxymethyl)-5,8a-dimethyl-1-((E)-2-(2-oxo-2,5-dihydrofuran-3-yl)vinyl)-1,4,4a,5,6,7,8,8a-octahydronaphthalen-2-yl)methyl 3-Methylbenzoate]
inhibition at 20 µM (A549 (lung carcinoma); [3]): 21.4 ± 0.42% | inhibition at 20 µM [1]: 0% | inhibition at 20 µM (MCF-7 (breast carcinoma)): 2.09 ± 0.07% | inhibition at 20 µM [2]: 0%

COc1cc(OC)cc(C(=O)OCC2=CCC3[C@](C)(CO)[C@H](O)CC[C@@]3(C)[C@@H]2/C=C/C2=CCOC2=O)c1 (stereo partly drawn) [Compound 9j, ((1S,5R,6R,8aR)-6-Hydroxy-5-(hydroxymethyl)-5,8a-dimethyl-1-((E)-2-(2-oxo-2,5 dihydrofuran-3-yl)vinyl)-1,4,4a,5,6,7,8,8a-octahydronaphthalen-2-yl)methyl 3,5-Dimethoxybenzoate]
IC50 (A549 (lung carcinoma)): > 20 µM | inhibition at 20 µM (A549 (lung carcinoma); [3]): 8.7 ± 0.45% | IC50 [1]: 6.1 µM | inhibition at 20 µM [1]: 70 ± 0.82% | IC50 (MCF-7 (breast carcinoma)): 16.6 µM | inhibition at 20 µM (MCF-7 (breast carcinoma)): 51 ± 0.49% | IC50 [2]: > 20 µM | inhibition at 20 µM [2]: 23.9 ± 0.49%

COc1ccc(C(=O)OCC2=CCC3[C@](C)(CO)[C@H](O)CC[C@@]3(C)[C@@H]2/C=C/C2=CCOC2=O)cc1Cl (stereo partly drawn) [Compound 9l, ((1S,5R,6R,8aR)-6-Hydroxy-5-(hydroxymethyl)-5,8a-dimethyl-1-((E)-2-(2-oxo-2,5-dihydrofuran-3-yl)vinyl)-1,4,4a,5,6,7,8,8a-octahydronaphthalen-2-yl)methyl 3-Chloro-4-methoxybenzoate]
IC50 (A549 (lung carcinoma)): > 20 µM | inhibition at 20 µM (A549 (lung carcinoma); [3]): 3.3 ± 0.63% | IC50 [1]: 5.7 µM | inhibition at 20 µM [1]: 71.4 ± 0.56% | IC50 (MCF-7 (breast carcinoma)): 17.8 µM | inhibition at 20 µM (MCF-7 (breast carcinoma)): 47 ± 0.24% | IC50 [2]: > 20 µM | inhibition at 20 µM [2]: 27.5 ± 0.94%

C[C@]1(CO)C2CC=C(COC(=O)c3ccc(Br)cc3F)[C@@H](/C=C/C3=CCOC3=O)[C@]2(C)CC[C@H]1O (stereo partly drawn) [Compound 9m, ((1S,5R,6R,8aR)-6-Hydroxy-5-(hydroxymethyl)-5,8a-dimethyl-1-((E)-2-(2-oxo-2,5-dihydrofuran-3-yl)vinyl)-1,4,4a,5,6,7,8,8a-octahydronaphthalen-2-yl)methyl 4-Bromo-2-fluorobenzoate]
IC50 (A549 (lung carcinoma)): > 20 µM | inhibition at 20 µM (A549 (lung carcinoma); [3]): 14.9 ± 0.24% | IC50 [1]: 7.6 µM | inhibition at 20 µM [1]: 78.9 ± 0.96% | IC50 (MCF-7 (breast carcinoma)): > 20 µM | inhibition at 20 µM (MCF-7 (breast carcinoma)): 8 ± 0.85% | IC50 [2]: > 20 µM | inhibition at 20 µM [2]: 23.1 ± 0.84%

C[C@]1(CO)C2CC=C(COC(=O)c3ccccc3C(F)(F)F)[C@@H](/C=C/C3=CCOC3=O)[C@]2(C)CC[C@H]1O (stereo partly drawn) [Compound 9n, ((1S,5R,6R,8aR)-6-Hydroxy-5-(hydroxymethyl)-5,8a-dimethyl-1-((E)-2-(2-oxo-2,5-dihydrofuran-3-yl)vinyl)-1,4,4a,5,6,7,8,8a-octahydronaphthalen-2-yl)methyl 2-(Trifluoromethyl)benzoate]
IC50 (A549 (lung carcinoma)): > 20 µM | inhibition at 20 µM (A549 (lung carcinoma); [3]): 5.6 ± 0.14% | IC50 [1]: 5.7 µM | inhibition at 20 µM [1]: 72.2 ± 0.41% | IC50 (MCF-7 (breast carcinoma)): > 20 µM | inhibition at 20 µM (MCF-7 (breast carcinoma)): 18 ± 0.58% | IC50 [2]: > 20 µM | inhibition at 20 µM [2]: 44.9 ± 0.78%

C[C@]1(CO)C2CC=C(COC(=O)Cc3ccccc3)[C@@H](/C=C/C3=CCOC3=O)[C@]2(C)CC[C@H]1O (stereo partly drawn) [Compound 9o, ((1S,5R,6R,8aR)-6-Hydroxy-5-(hydroxymethyl)-5,8a-dimethyl-1-((E)-2-(2-oxo-2,5-dihydrofuran-3-yl)vinyl)-1,4,4a,5,6,7,8,8a-octahydronaphthalen-2-yl)methyl 2-Phenylacetate]
inhibition at 20 µM (A549 (lung carcinoma); read-out: Cytotoxic Activity (% Growth Inhibition)): 43.4 ± 0.19% | inhibition at 20 µM [1]: 15 ± 0.72% | inhibition at 20 µM (MCF-7 (breast carcinoma)): 29.2 ± 0.29% | inhibition at 20 µM [2]: 0%

C[C@]1(CO)C2CC=C(COC(=O)Cc3ccc(F)cc3)[C@@H](/C=C/C3=CCOC3=O)[C@]2(C)CC[C@H]1O (stereo partly drawn) [Compound 9p, ((1S,5R,6R,8aR)-6-Hydroxy-5-(hydroxymethyl)-5,8a-dimethyl-1-((E)-2-(2-oxo-2,5-dihydrofuran-3-yl)vinyl)-1,4,4a,5,6,7,8,8a-octahydronaphthalen-2-yl)methyl 2-(4-Fluorophenyl)acetate]
inhibition at 20 µM (A549 (lung carcinoma); [3]): 32.6 ± 0.96% | inhibition at 20 µM [1]: 44 ± 0.89% | inhibition at 20 µM (MCF-7 (breast carcinoma)): 12 ± 0.85% | inhibition at 20 µM [2]: 27.6 ± 0.31%

C[C@]1(CO)C2CC=C(COC(=O)Cc3ccc(Cl)cc3)[C@@H](/C=C/C3=CCOC3=O)[C@]2(C)CC[C@H]1O (stereo partly drawn) [Compound 9q, ((1S,5R,6R,8aR)-6-Hydroxy-5-(hydroxymethyl)-5,8a-dimethyl-1-((E)-2-(2-oxo-2,5-dihydrofuran-3-yl)vinyl)-1,4,4a,5,6,7,8,8a-octahydronaphthalen-2-yl)methyl 2-(4-Chlorophenyl)acetate]
inhibition at 20 µM (A549 (lung carcinoma); [3]): 47.2 ± 0.85% | inhibition at 20 µM [1]: 38 ± 0.96% | inhibition at 20 µM (MCF-7 (breast carcinoma)): 28 ± 0.87% | inhibition at 20 µM [2]: 19.3 ± 0.97%

C[C@]1(CO)C2CC=C(COC(=O)Cc3ccc(I)cc3)[C@@H](/C=C/C3=CCOC3=O)[C@]2(C)CC[C@H]1O (stereo partly drawn) [Compound 9r, ((1S,5R,6R,8aR)-6-Hydroxy-5-(hydroxymethyl)-5,8a-dimethyl-1-((E)-2-(2-oxo-2,5-dihydrofuran-3-yl)vinyl)-1,4,4a,5,6,7,8,8a-octahydronaphthalen-2-yl)methyl 2-(4-Iodophenyl)acetate]
inhibition at 20 µM (A549 (lung carcinoma); [3]): 2.4 ± 0.19% | inhibition at 20 µM [1]: 10.6 ± 0.22% | inhibition at 20 µM (MCF-7 (breast carcinoma)): 12 ± 0.96% | inhibition at 20 µM [2]: 27.2 ± 0.48%

Cc1ccc(CC(=O)OCC2=CCC3[C@](C)(CO)[C@H](O)CC[C@@]3(C)[C@@H]2/C=C/C2=CCOC2=O)cc1 (stereo partly drawn) [Compound 9t, ((1S,5R,6R,8aR)-6-Hydroxy-5-(hydroxymethyl)-5,8a-dimethyl-1-((E)-2-(2-oxo-2,5-dihydrofuran-3-yl)vinyl)-1,4,4a,5,6,7,8,8a-octahydronaphthalen-2-yl)methyl 2-(p-Tolyl)acetate]
inhibition at 20 µM (A549 (lung carcinoma); [3]): 49.7 ± 0.92% | inhibition at 20 µM [1]: 52 ± 0.85% | inhibition at 20 µM (MCF-7 (breast carcinoma)): 5.2 ± 0.5% | inhibition at 20 µM [2]: 13.9 ± 0.64%

COc1cc(CC(=O)OCC2=CCC3[C@](C)(CO)[C@H](O)CC[C@@]3(C)[C@@H]2/C=C/C2=CCOC2=O)cc(OC)c1OC (stereo partly drawn) [Compound 9u, ((1S,5R,6R,8aR)-6-Hydroxy-5-(hydroxymethyl)-5,8a-dimethyl-1-((E)-2-(2-oxo-2,5-dihydrofuran-3-yl)vinyl)-1,4,4a,5,6,7,8,8a-octahydronaphthalen-2-yl)methyl 2-(3,4,5-Trimethoxyphenyl)acetate]
inhibition at 20 µM (A549 (lung carcinoma); [3]): 32.6 ± 0.38% | inhibition at 20 µM [1]: 48.7 ± 0.96% | inhibition at 20 µM (MCF-7 (breast carcinoma)): 69 ± 0.58% | inhibition at 20 µM [2]: 35.9 ± 0.87%
